According to ChEMBL document CHEMBL3085673, “The design of a novel series of muscarinic receptor antagonists leading to AZD8683, a potential inhaled treatment for COPD” (Bioorg Med Chem Lett, 2013):

Legend:
[1] = molecular target: Muscarinic acetylcholine receptor M3 (Cavia porcellus, UniProt Q8VH26); assay: Antagonist activity at M3 receptor in Dunkin-Hartley guinea pig trachea assessed as inhibition of methacholine-induced airway smooth muscle contraction after 1 to 4 hrs; settings: read-out: pA2 (converted)
Sequence of Muscarinic acetylcholine receptor M3 (Cavia porcellus, UniProt Q8VH26) (Q8VH26 whole entry): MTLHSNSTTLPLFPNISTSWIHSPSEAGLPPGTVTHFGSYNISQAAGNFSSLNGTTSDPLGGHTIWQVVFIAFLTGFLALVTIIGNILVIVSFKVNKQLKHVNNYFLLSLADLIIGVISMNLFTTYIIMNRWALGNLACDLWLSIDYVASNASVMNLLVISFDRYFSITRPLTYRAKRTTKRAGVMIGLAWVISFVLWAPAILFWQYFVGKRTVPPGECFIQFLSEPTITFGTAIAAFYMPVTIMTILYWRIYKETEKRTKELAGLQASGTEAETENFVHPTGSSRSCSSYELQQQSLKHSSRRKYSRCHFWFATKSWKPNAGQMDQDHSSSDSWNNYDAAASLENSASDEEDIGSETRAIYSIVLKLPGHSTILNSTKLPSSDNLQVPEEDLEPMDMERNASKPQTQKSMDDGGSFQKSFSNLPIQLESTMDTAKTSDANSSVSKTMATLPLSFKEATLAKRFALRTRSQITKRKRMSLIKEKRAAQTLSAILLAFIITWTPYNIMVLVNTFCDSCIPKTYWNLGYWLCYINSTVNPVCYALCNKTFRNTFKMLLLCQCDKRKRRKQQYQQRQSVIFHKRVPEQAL
Procedure, shortened: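 Isolated guinea pig tracheal rings equilibrated 1 h, re-tensioned to 1 g, primed with methacholine, then a cumulative methacholine curve (3 × 10^-9 to 3 × 10^-5 M). Vehicle or compound equilibrated 1 or 4 h before a second curve (3 × 10^-9 to 1 × 10^-3 M final). Isometric force as % of curve-1 maximum. pA2 calculated from vehicle and test A50 values; n = 2.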

[2] = Plasma protein binding in human; type: ADME, cell-free; settings: for fraction unbound: read-out: PPB (converted)
[3] = molecular target: Muscarinic acetylcholine receptor M3 (Homo sapiens, UniProt P20309); assay: Displacement of [3H]NMS from recombinant human M3 receptor expressed in CHO-K1 cells after 16 hrs by SPA method; type: cell-based
Sequence of Muscarinic acetylcholine receptor M3 (Homo sapiens, UniProt P20309) (P20309 whole entry): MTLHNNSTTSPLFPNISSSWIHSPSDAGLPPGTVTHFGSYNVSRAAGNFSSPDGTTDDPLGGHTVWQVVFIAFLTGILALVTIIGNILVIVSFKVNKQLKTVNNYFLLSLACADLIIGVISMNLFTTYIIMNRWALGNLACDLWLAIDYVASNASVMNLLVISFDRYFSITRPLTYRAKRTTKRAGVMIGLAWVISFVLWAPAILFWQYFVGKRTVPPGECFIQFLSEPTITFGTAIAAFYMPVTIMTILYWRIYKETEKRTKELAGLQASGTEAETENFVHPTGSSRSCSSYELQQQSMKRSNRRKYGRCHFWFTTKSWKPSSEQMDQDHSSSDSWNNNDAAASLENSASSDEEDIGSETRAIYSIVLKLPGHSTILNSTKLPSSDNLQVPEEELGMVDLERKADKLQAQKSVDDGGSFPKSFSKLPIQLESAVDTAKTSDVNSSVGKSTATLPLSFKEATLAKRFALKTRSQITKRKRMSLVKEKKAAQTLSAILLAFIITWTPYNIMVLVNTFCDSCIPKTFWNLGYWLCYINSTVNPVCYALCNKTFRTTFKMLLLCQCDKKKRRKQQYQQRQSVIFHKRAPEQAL
Procedure, shortened: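 Nonspecific binding defined with atropine 1 µM; eight total-binding replicates per plate. Incubated at room temperature at least 16 h to equilibrium before counting; n ≥ 2.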

[4] = Intrinsic clearance in human liver microsomes; type: ADME; settings: read-out: CLH

Row | SMILES | Kb [1] [nM] | fraction unbound [2] | IC50 [3] [nM] | microsomal CLint [4] [µL/min/mg] | PPB [2]
1 | O=C(O[C@H]1C[N+]2(CCCc3ccncc3)CCC1CC2)C1(c2cccs2)CCCCCC1 | 0.1 | 0.06 | 0.0501 | 55 | 
2 | Cc1ccc(CCC[N+]23CCC(CC2)[C@@H](OC(=O)C2(C4=CC=CC4)CCCCCC2)C3)c(C)n1 |  | 0.04 | 1 | 50 | 
3 | Cn1ccc(CCC[N+]23CCC(CC2)[C@@H](OC(=O)C2(C4=CC=CC4)CCCCCC2)C3)n1 |  | 0.06 | 0.501 | 63 | 
4 | O=C(C[N+]12CCC(CC1)[C@@H](OC(=O)C1(C3=CC=CC3)CCCCCC1)C2)Nc1ccccc1 |  | 0.006 | 0.251 | 27 | 
5 | O=C(C[N+]12CCC(CC1)[C@@H](OC(=O)C1(C3=CC=CC3)CCCCCC1)C2)Nc1cccc(F)c1 | 3.16 | 0.003 | 0.126 | 17 | 
6 | O=C(C[N+]12CCC(CC1)[C@@H](OC(=O)C1(C3=CC=CC3)CCCCCC1)C2)N1CCOCC1 |  |  | 100 | 15 | 
7 | O=C(C[N+]12CCC(CC1)[C@@H](OC(=O)C1(C3=CC=CC3)CCCCCC1)C2)Nc1cc[nH]n1 |  | 0.05 | 0.1 | 37 | 
8 | O=C(C[N+]12CCC(CC1)[C@@H](OC(=O)C1(C3=CC=CC3)CCCCCC1)C2)Nc1nncs1 |  | 0.06 | 7.94 | 39 | 
9 | O=C(C[N+]12CCC(CC1)[C@@H](OC(=O)C1(C3=CC=CC3)CCCCCC1)C2)Nc1ncns1 |  |  | 0.398 | 25 | 
10 | O=C(C[N+]12CCC(CC1)[C@@H](OC(=O)C1(C3=CC=CC3)CCCCCC1)C2)Nc1ncco1 |  | 0.15 | 12.6 | 66 | 
11 | CC(C)(C)c1cc(NC(=O)C[N+]23CCC(CC2)[C@@H](OC(=O)C2(C4=CC=CC4)CCCCCC2)C3)no1 |  |  | 10 |  | 
12 | O=C(C[N+]12CCC(CC1)[C@H](OC(=O)C1(C3=CC=CC3)CCCCCC1)C2)Nc1ccccn1 |  |  | 31.6 |  | 
13 | O=C(C[N+]12CCC(CC1)[C@@H](OC(=O)C1(C3=CC=CC3)CCCCCC1)C2)Nc1cccnc1 |  | 0.04 | 0.2 | 40 | 
14 | O=C(C[N+]12CCC(CC1)[C@@H](OC(=O)C1(C3=CC=CC3)CCCCCC1)C2)Nc1ccncc1 |  | 0.05 | 2.51 | 39 | 
15 | O=C(C[N+]12CCC(CC1)[C@@H](OC(=O)C1(C3=CC=CC3)CCCCCC1)C2)Nc1cncnc1 |  |  | 0.631 | 32 | 
16 | O=C(C[N+]12CCC(CC1)[C@@H](OC(=O)C1(C3=CC=CC3)CCCCCC1)C2)Nc1ccncn1 |  | 0.11 | 0.158 |  | 
17 | O=C(C[N+]12CCC(CC1)[C@@H](OC(=O)C1(C3=CC=CC3)CCCCCC1)C2)Nc1ncccc1F |  | 0.06 | 0.251 | 49 | 
18 | Cc1ccc(NC(=O)C[N+]23CCC(CC2)[C@@H](OC(=O)C2(C4=CC=CC4)CCCCCC2)C3)nc1 |  | 0.019 | 0.501 | 51 | 
19 | O=C(C[N+]12CCC(CC1)[C@@H](OC(=O)C1(C3=CC=CC3)CCCCCC1)C2)Nc1ccc(F)cn1 |  | 0.024 | 0.631 |  | 
20 | Cc1ccnc(NC(=O)C[N+]23CCC(CC2)[C@@H](OC(=O)C2(C4=CC=CC4)CCCCCC2)C3)c1 |  | 0.018 | 0.794 | 30 | 
21 | O=C(C[N+]12CCC(CC1)[C@@H](OC(=O)C1(C3=CC=CC3)CCCCCC1)C2)Nc1cccc(C(F)(F)F)n1 |  | 0.004 | 2.51 |  | 
22 | O=C(C[N+]12CCC(CC1)[C@@H](OC(=O)C1(C3=CC=CC3)CCCCCC1)C2)Nc1ccc(C(F)(F)F)nc1 |  |  | 0.251 | 5 | 

Row | SMILES | Kb [1] [nM] | fraction unbound [2] | IC50 [3] [nM] | microsomal CLint [4] [µL/min/mg] | PPB [2]
23 | Cc1ccc(NC(=O)C[N+]23CCC(CC2)[C@@H](OC(=O)C2(C4=CC=CC4)CCCCCC2)C3)cn1 |  |  | 0.794 |  | 
24 | Cc1nccc(NC(=O)C[N+]23CCC(CC2)[C@@H](OC(=O)C2(C4=CC=CC4)CCCCCC2)C3)n1 |  |  | 0.398 |  | 
25 | Cc1cc(NC(=O)C[N+]23CCC(CC2)[C@@H](OC(=O)C2(C4=CC=CC4)CCCCCC2)C3)ncn1 |  | 0.2 | 1 | 26 | 
26 | Cc1ccc(NC(=O)C[N+]23CCC(CC2)[C@@H](OC(=O)C2(C4=CC=CC4)CCCCCC2)C3)nn1 |  | 0.1 | 0.794 | 16 | 
27 | O=C(C[N+]12CCC(CC1)[C@@H](OC(=O)C1(C3=CC=CC3)CCCCCC1)C2)Nc1ccc(C(F)(F)F)nn1 |  |  | 2.51 |  | 
28 | Cc1cnc(NC(=O)C[N+]23CCC(CC2)[C@@H](OC(=O)C2(C4=CC=CC4)CCCCCC2)C3)cn1 |  | 0.04 | 0.794 | 27 | 
29 | Cc1cncc(NC(=O)C[N+]23CCC(CC2)[C@@H](OC(=O)C2(C4=CC=CC4)CCCCCC2)C3)n1 |  |  | 0.631 | 27 | 
30 | O=C(C[N+]12CCC(CC1)[C@@H](OC(=O)C1(C3=CC=CC3)CCCCCC1)C2)Nc1cncc(Cl)n1 | 0.501 | 0.015 | 0.1 | 51 | 
31 | O=C(C[N+]12CCC(CC1)[C@@H](OC(=O)C1(C3=CC=CC3)CCCCCC1)C2)NCCNC(=O)c1cnccn1 |  |  | 3.16 | 74 | 
32 | O=C(C[N+]12CCC(CC1)[C@@H](OC(=O)C1(C3=CC=CC3)CCCCCC1)C2)NCCCNC(=O)c1ccccn1 |  | 0.026 | 6.31 | 101 | 
33 | O=C(O[C@H]1C[N+]2(Cc3ccn(-c4ccccc4)n3)CCC1CC2)C1(C2=CC=CC2)CCCCCC1 |  |  | 0.398 | 103 | 
34 | O=C(O[C@H]1C[N+]2(Cc3csc(-c4ccccc4)n3)CCC1CC2)C1(C2=CC=CC2)CCCCCC1 |  |  | 25.1 | 133 | 
35 | C[N+]1(C)CCC(OC(=O)C2(c3ccccc3)CCCCCC2)CC1 |  | 0.27 | 0.251 | 20 | 
36 | C[N+]12CCC(CC1)[C@@H](OC(=O)C1(C3=CC=CC3)CCCCCC1)C2 |  | 0.27 | 2.51 | 34 | 
37 | O=C(O[C@H]1C[N+]2(Cc3ccccc3)CCC1CC2)C1(C2=CC=CC2)CCCCCC1 |  |  | 39.8 | 68 | 
38 | O=C(O[C@H]1C[N+]2(Cc3ccc(F)c(F)c3)CCC1CC2)C1(C2=CC=CC2)CCCCCC1 |  |  | 39.8 | 55 | 
39 | COc1cccc(C[N+]23CCC(CC2)[C@@H](OC(=O)C2(C4=CC=CC4)CCCCCC2)C3)c1 |  |  | 3.16 |  | 
40 | O=C(O[C@H]1C[N+]2(CCc3cccc(Cl)c3)CCC1CC2)C1(C2=CC=CC2)CCCCCC1 | 0.251 | 0.005 | < 0.0398 | 72 | 
41 | N#Cc1ccc(CC[N+]23CCC(CC2)[C@@H](OC(=O)C2(C4=CC=CC4)CCCCCC2)C3)cc1 |  |  | 3.16 | 49 | 
42 | O=C(O[C@H]1C[N+]2(CCOc3ccccc3)CCC1CC2)C1(C2=CC=CC2)CCCCCC1 | 0.398 | 0.04 | 0.158 | 106 | 
43 | O=C(O[C@H]1C[N+]2(CCOCc3ccccc3)CCC1CC2)C1(C2=CC=CC2)CCCCCC1 | 3.98 | 0.03 | 0.126 | 120 | 
44 | O=C(O[C@H]1C[N+]2(CCCOc3ccccc3)CCC1CC2)C(O)(c1cccs1)c1cccs1.[Br-] [ACLIDINIUM BROMIDE] |  |  |  | > 145 | ND(Unstable)
